Converted amounts (≈) assume the structure as drawn.
What was measured:
Streptococcus pyogenes [1] = experiment: Activity against Streptococcus pyogenes C203 when administered orally; assay type: functional; conditions: po
In short: (§1)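 Mouse protection test: infected mice were dosed twice, at 1 and 5 h postinfection, either subcutaneously or orally. […] The result is expressed as ED50 in mg/kg × 2.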

Streptococcus pyogenes [2] = experiment: Activity against Streptococcus pyogenes C203 when administered sc; assay type: functional; in short: as §1
Streptococcus pyogenes [3] = experiment: Antimicrobial activity against Streptococcus pyogenes C203; assay type: functional
Bacteroides fragilis [4] = experiment: In vitro antimicrobial activity against anaerobic bacteria bacteroides fragilis 111; assay type: functional
Bacteroides fragilis [5] = experiment: In vitro antimicrobial activity against anaerobic bacteria bacteroides fragilis 1877; assay type: functional
Bacteroides fragilis [6] = experiment: In vitro antimicrobial activity against anaerobic bacteria bacteroides fragilis 1936B,; assay type: functional
Eikenella corrodens = experiment: In vitro antimicrobial activity against anaerobic bacteria bacteroides corrodens 1874; assay type: functional
Phocaeicola vulgatus = experiment: In vitro antimicrobial activity against anaerobic bacteria bacteroides vulgatus 1211; assay type: functional
[7] = test system: Prevotella melaninogenica; experiment: In vitro antimicrobial activity against anaerobic bacteria bacteroides melaninogenicus 1856,; assay type: functional
[8] = test system: Bacteroides thetaiotaomicron; experiment: In vitro antimicrobial activity against anaerobic bacteria bacteroides thetaiotaomicron 1438; assay type: functional
Clostridioides difficile = experiment: In vitro antimicrobial activity against anaerobic bacteria Clostridium difficile 2994; assay type: functional
Clostridium perfringens = experiment: In vitro antimicrobial activity against anaerobic bacteria clostridium perfringens 81,; assay type: functional
Clostridium septicum = experiment: In vitro antimicrobial activity against anaerobic bacteria clostridium septicum 1128; assay type: functional
Chlamydia trachomatis = experiment: In vitro antimicrobial activity against chlamydia trachomatis.; assay type: functional
Fusobacterium = experiment: In vitro antimicrobial activity against anaerobic bacteria fusobacterium symbiosum 1470; assay type: functional
Haemophilus influenzae = experiment: In vitro antimicrobial activity against Haemophilus influenzae.; assay type: functional
Mus musculus [9] = experiment: Peripheral plasma levels in mice after oral administration of 50 mg/kg dose for 2 hr; assay type: functional, organism-based; set-up: dose 50 mg/kg
In short: (§2)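 Mice were given the compound orally and sampled for peripheral plasma at each time point. Plasma was assayed microbiologically against Micrococcus luteus seeded in Antibiotic Medium 1. Inhibition zone sizes were read, and concentrations were calculated from each compound's own standard curve. Each value is the mean of five mice per time point.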

Mus musculus [10] = experiment: Peripheral plasma levels in mice after oral administration of 100 mg/kg dose for 4 hr; assay type: functional, organism-based; set-up: dose 100 mg/kg; in short: as §2
Mus musculus [11] = experiment: Peripheral plasma levels in mice after oral administration of 50 mg/kg dose for 0.25 hr; assay type: functional, organism-based; set-up: dose 50 mg/kg; in short: as §2
Mus musculus [12] = experiment: Peripheral plasma levels in mice after oral administration of 100 mg/kg dose for 0.25 hr; assay type: functional, organism-based; set-up: dose 100 mg/kg; in short: as §2
Mus musculus [13] = experiment: Peripheral plasma levels in mice after oral administration of 100 mg/kg dose for 0.5 hr; assay type: functional, organism-based; set-up: dose 100 mg/kg; in short: as §2
Mus musculus [14] = experiment: Peripheral plasma levels in mice after oral administration of 100 mg/kg dose for 1 hr; assay type: functional, organism-based; set-up: dose 100 mg/kg; in short: as §2
Mus musculus [15] = experiment: Peripheral plasma levels in mice after oral administration of 100 mg/kg dose for 2 hr; assay type: functional, organism-based; set-up: dose 100 mg/kg; in short: as §2
Mus musculus [16] = experiment: Peripheral plasma levels in mice after oral administration of 50 mg/kg dose for 1 hr; assay type: functional, organism-based; set-up: dose 50 mg/kg; in short: as §2
[17] = In vitro antimicrobial activity against anaerobic bacteria peptostreptococcus intermedius 1264; assay type: functional
[18] = test system: Peptoniphilus asaccharolyticus; experiment: In vitro antimicrobial activity against anaerobic bacteria peptococcus asaccharolyticus 1302; assay type: functional
Anaerococcus prevotii = experiment: In vitro antimicrobial activity against anaerobic bacteria peptococcus prevoti 1281; assay type: functional
Cutibacterium acnes = experiment: In vitro antimicrobial activity against anaerobic bacteria propionibacterium acnes 79; assay type: functional
Staphylococcus aureus = experiment: In vitro antimicrobial activity against Staphylococcus aureus X1; assay type: functional
Streptococcus pyogenes [19] = experiment: In vivo effective dose against experimental infections in rodent caused by Streptococcus pyogenes C203 when administered sc; assay type: functional
Streptococcus pneumoniae = experiment: In vitro antimicrobial activity against Streptococcus pneumoniae; assay type: functional
[20] = test system: Staphylococcus epidermidis; experiment: In vitro antimicrobial activity against Staphylococcus epidermidis EPI1; assay type: functional
Enterococcus faecium = experiment: In vitro antimicrobial activity against Streptococcus faecium X66; assay type: functional, streptococcus fae-cium
Streptococcus pyogenes [21] = experiment: In vitro antimicrobial activity against Streptococcus pyogenes C203; assay type: functional
[22] = test system: Prevotella melaninogenica; experiment: In vitro antimicrobial activity against anaerobic bacteria bacteroides melaninogenicus 2736; assay type: functional
[23] = test system: Fusobacterium necrophorum; experiment: In vitro antimicrobial activity against anaerobic bacteria usobacterium necrophorum 6054A; assay type: functional
Mus musculus [24] = experiment: Peripheral plasma levels in mice after oral administration of 50 mg/kg dose for 0.5 hr; assay type: functional, organism-based; set-up: dose 50 mg/kg; in short: as §2
Collinsella aerofaciens = experiment: In vitro antimicrobial activity against anaerobic bacteria eubacterium aerofaciens 1235; assay type: functional
[25] = test system: Peptostreptococcus anaerobius; experiment: In vitro antimicrobial activity against anaerobic bacteria eubacterium peptostreptococcus anaerobius 1428,; assay type: functional
Streptococcus pyogenes [26] = experiment: Effective dose against Streptococcus pyogenes C203 when administered sc; assay type: functional; in short: as §1
Mus musculus [27] = experiment: Peripheral plasma levels in mice after oral administration of 50 mg/kg dose for 4 hr; assay type: functional, organism-based; set-up: dose 50 mg/kg; in short: as §2
Rattus norvegicus [28] = experiment: Peripheral plasma levels in rats after oral administration of 100 mg/kg dose for 0.25 hr; assay type: functional, organism-based; set-up: dose 100 mg/kg
In short: (§3)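 Rats received 100 mg/kg orally and were sampled for peripheral plasma. Concentrations were measured by Micrococcus luteus agar-diffusion microbiological assay in Antibiotic Medium 1, with zone sizes converted using the standard curve for the appropriate compound. Each value is the average of three rats per time point.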

Rattus norvegicus [29] = experiment: Peripheral plasma levels in rats after oral administration of 100 mg/kg dose for 0.5 hr; assay type: functional, organism-based; set-up: dose 100 mg/kg; in short: as §3
Rattus norvegicus [30] = experiment: Peripheral plasma levels in rats after oral administration of 100 mg/kg dose for 1 hr; assay type: functional, organism-based; set-up: dose 100 mg/kg; in short: as §3
Rattus norvegicus [31] = experiment: Peripheral plasma levels in rats after oral administration of 100 mg/kg dose for 2 hr; assay type: functional, organism-based; set-up: dose 100 mg/kg; in short: as §3
Rattus norvegicus [32] = experiment: Peripheral plasma levels in rats after oral administration of 100 mg/kg dose for 4 hr; assay type: functional, organism-based; set-up: dose 100 mg/kg; in short: as §3
Streptococcus pyogenes [33] = experiment: In vivo effective dose against experimental infections in rodent caused by Streptococcus pyogenes C203 when administered orally; assay type: functional; conditions: po

SMILES: CC[C@H]1OC(=O)C[C@@H](O)[C@H](C)[C@@H](O[C@@H]2O[C@H](C)[C@@H](O)[C@H](N(C)C)[C@H]2OC(C)=O)[C@@H](CCOc2ccccc2)C[C@@H](C)C(=O)/C=C/C(C)=C/[C@@H]1CO[C@@H]1O[C@H](C)[C@@H](O)[C@@H](OC)[C@H]1OC
- ED50 (Streptococcus pyogenes [1]): 9 mg/kg
- ED50 (Streptococcus pyogenes [2]): 1 mg/kg
- MIC (Streptococcus pyogenes [3]): 1 µg/mL (≈ 1.12 µM)

SMILES: CC[C@H]1OC(=O)C[C@@H](O)[C@H](C)[C@@H](O[C@@H]2O[C@H](C)[C@@H](O[C@H]3C[C@@](C)(O)[C@@H](O)[C@H](C)O3)[C@H](N(C)C)[C@H]2O)[C@@H](CCCl)C[C@@H](C)C(=O)/C=C/C(C)=C/[C@@H]1CO[C@@H]1O[C@H](C)[C@@H](O)[C@@H](OC)[C@H]1OC
- MIC (Bacteroides fragilis [4]): 8 µg/mL (≈ 8.54 µM)
- MIC (Bacteroides fragilis [5]): 4 µg/mL (≈ 4.27 µM)
- MIC (Bacteroides fragilis [6]): 4 µg/mL (≈ 4.27 µM)
- MIC (Eikenella corrodens): 4 µg/mL (≈ 4.27 µM)
- MIC (Phocaeicola vulgatus): 1 µg/mL (≈ 1.07 µM)
- MIC [7]: 2 µg/mL (≈ 2.14 µM)
- MIC [8]: 2 µg/mL (≈ 2.14 µM)
- MIC (Clostridioides difficile): < 0.5 µg/mL
- MIC (Clostridium perfringens): < 0.5 µg/mL
- MIC (Clostridium septicum): < 0.5 µg/mL
- MIC (Chlamydia trachomatis): 1 µg/mL (≈ 1.07 µM)
- MIC (Fusobacterium): 4 µg/mL (≈ 4.27 µM)
- MIC (Haemophilus influenzae): > 128 µg/mL
- Concentration (Mus musculus [9]): 0.5 µg/mL
- Concentration (Mus musculus [10]): 0.4 µg/mL
- Concentration (Mus musculus [11]): 1.9 µg/mL
- Concentration (Mus musculus [12]): 10 µg/mL
- Concentration (Mus musculus [13]): 8.8 µg/mL
- Concentration (Mus musculus [14]): 3 µg/mL
- Concentration (Mus musculus [15]): 1.3 µg/mL
- Concentration (Mus musculus [16]): 0.9 µg/mL
- MIC [17]: 64 µg/mL (≈ 68.3 µM)
- MIC [18]: 32 µg/mL (≈ 34.2 µM)
- MIC (Anaerococcus prevotii): 8 µg/mL (≈ 8.54 µM)
- MIC (Cutibacterium acnes): > 128 µg/mL
- MIC (Staphylococcus aureus): 1 µg/mL (≈ 1.07 µM)
- ED50 (Streptococcus pyogenes [19]): > 6.3 mg/kg
- MIC (Streptococcus pneumoniae): 32 µg/mL (≈ 34.2 µM)
- MIC [20]: 1 µg/mL (≈ 1.07 µM)
- MIC (Enterococcus faecium): > 128 µg/mL
- MIC (Streptococcus pyogenes [21]): 2 µg/mL (≈ 2.14 µM)
- MIC [22]: 2 µg/mL (≈ 2.14 µM)
- MIC [23]: > 128 µg/mL
- Concentration (Mus musculus [24]): 1.9 µg/mL
- MIC (Collinsella aerofaciens): 64 µg/mL (≈ 68.3 µM)
- MIC [25]: 4 µg/mL (≈ 4.27 µM)

SMILES: CC[C@H]1OC(=O)C[C@@H](O)[C@H](C)[C@@H](O[C@@H]2O[C@H](C)[C@@H](O[C@H]3C[C@@](C)(O)[C@@H](O)[C@H](C)O3)[C@H](N(C)C)[C@H]2O)[C@@H](C)C[C@@H](C)C(=O)/C=C/C(C)=C/[C@@H]1CO[C@@H]1O[C@H](C)[C@@H](O)[C@@H](O)[C@H]1OC [DEFORMYLMACROCIN]
- MIC (Haemophilus influenzae): > 128 µg/mL
- MIC (Staphylococcus aureus): 2 µg/mL (≈ 2.29 µM)
- ED50 (Streptococcus pyogenes [26]): > 10 mg/kg
- ED50 (Streptococcus pyogenes [19]): > 10 mg/kg
- MIC (Streptococcus pneumoniae): 64 µg/mL (≈ 73.2 µM)
- MIC [20]: 2 µg/mL (≈ 2.29 µM)
- MIC (Enterococcus faecium): 128 µg/mL (≈ 146 µM)
- MIC (Streptococcus pyogenes [21]): 2 µg/mL (≈ 2.29 µM)
- MIC (Streptococcus pyogenes [3]): 2 µg/mL (≈ 2.29 µM)

SMILES: CC[C@H]1OC(=O)C[C@@H](O)[C@H](C)[C@@H](O[C@@H]2O[C@H](C)[C@@H](O)[C@H](N(C)C)[C@H]2O)[C@@H](CCF)C[C@@H](C)C(=O)/C=C/C(C)=C/[C@@H]1CO[C@@H]1O[C@H](C)[C@@H](O)[C@@H](OC)[C@H]1OC
- MIC (Haemophilus influenzae): 16 µg/mL (≈ 20.6 µM)
- Concentration (Mus musculus [9]): 0.4 µg/mL
- Concentration (Mus musculus [27]): 0.1 µg/mL
- Concentration (Mus musculus [11]): < 0.1 µg/mL
- Concentration (Mus musculus [16]): 0.2 µg/mL
- Concentration (Rattus norvegicus [28]): 0.3 µg/mL
- Concentration (Rattus norvegicus [29]): 0.5 µg/mL
- Concentration (Rattus norvegicus [30]): 0.1 µg/mL
- Concentration (Rattus norvegicus [31]): 1.9 µg/mL
- Concentration (Rattus norvegicus [32]): 1.5 µg/mL
- MIC (Staphylococcus aureus): 0.25 µg/mL (≈ 0.322 µM)
- ED50 (Streptococcus pyogenes [19]): 5 mg/kg
- MIC (Streptococcus pneumoniae): 2 µg/mL (≈ 2.58 µM)
- MIC [20]: 0.12 µg/mL (≈ 0.155 µM)
- MIC (Enterococcus faecium): 8 µg/mL (≈ 10.3 µM)
- MIC (Streptococcus pyogenes [21]): 0.25 µg/mL (≈ 0.322 µM)
- Concentration (Mus musculus [24]): < 0.1 µg/mL
- ED50 (Streptococcus pyogenes [33]): 8 mg/kg
